Reference: publication PMC2998342 (Peptides, 2009)
Where no end group is shown, it is not given here. [ ]: non-standard residue; d: D form. Met(O) = CS(=O)CC[C@H](N)C(=O)O

How the values were obtained:
[1] = biological target: human KCa1.1 channel (HSlo) (Homo sapiens, UniProt Q12791); assay: Whole-cell patch clamp inhibition of cloned human KCa1.1; assay type: cell-based; details: read-out: inhibition of outward current
In short: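 Whole-cell clamp of HEK293 stably expressing N-terminal Flag-tagged human HSlo. Pipette: KCl/EGTA/Hepes-KOH pH 7.2, 0.5 μM free Ca2+. Bath: NaCl-based pH 7.4. Steps from −80 mV to +100 mV (+10 mV, 100 ms), 5 kHz filter, P/5 leak correction, paxilline-resistant current subtracted. Toxin (50 nM) gravity-perfused; −80→+50 mV pulses every 10 s tracked onset/washout. KI from one-site fit; Kd from kinetic ratio.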

[2] = Biological activity of deprotected IbTx-D19C; details: after selective thiol deprotection using AgBF4; methionine sulfoxide (Met^29)
[3] = biological target: KCa1.1 (UniProt Q12791); details: cited from earlier work
KCa1.1, sequence (Q12791 whole entry): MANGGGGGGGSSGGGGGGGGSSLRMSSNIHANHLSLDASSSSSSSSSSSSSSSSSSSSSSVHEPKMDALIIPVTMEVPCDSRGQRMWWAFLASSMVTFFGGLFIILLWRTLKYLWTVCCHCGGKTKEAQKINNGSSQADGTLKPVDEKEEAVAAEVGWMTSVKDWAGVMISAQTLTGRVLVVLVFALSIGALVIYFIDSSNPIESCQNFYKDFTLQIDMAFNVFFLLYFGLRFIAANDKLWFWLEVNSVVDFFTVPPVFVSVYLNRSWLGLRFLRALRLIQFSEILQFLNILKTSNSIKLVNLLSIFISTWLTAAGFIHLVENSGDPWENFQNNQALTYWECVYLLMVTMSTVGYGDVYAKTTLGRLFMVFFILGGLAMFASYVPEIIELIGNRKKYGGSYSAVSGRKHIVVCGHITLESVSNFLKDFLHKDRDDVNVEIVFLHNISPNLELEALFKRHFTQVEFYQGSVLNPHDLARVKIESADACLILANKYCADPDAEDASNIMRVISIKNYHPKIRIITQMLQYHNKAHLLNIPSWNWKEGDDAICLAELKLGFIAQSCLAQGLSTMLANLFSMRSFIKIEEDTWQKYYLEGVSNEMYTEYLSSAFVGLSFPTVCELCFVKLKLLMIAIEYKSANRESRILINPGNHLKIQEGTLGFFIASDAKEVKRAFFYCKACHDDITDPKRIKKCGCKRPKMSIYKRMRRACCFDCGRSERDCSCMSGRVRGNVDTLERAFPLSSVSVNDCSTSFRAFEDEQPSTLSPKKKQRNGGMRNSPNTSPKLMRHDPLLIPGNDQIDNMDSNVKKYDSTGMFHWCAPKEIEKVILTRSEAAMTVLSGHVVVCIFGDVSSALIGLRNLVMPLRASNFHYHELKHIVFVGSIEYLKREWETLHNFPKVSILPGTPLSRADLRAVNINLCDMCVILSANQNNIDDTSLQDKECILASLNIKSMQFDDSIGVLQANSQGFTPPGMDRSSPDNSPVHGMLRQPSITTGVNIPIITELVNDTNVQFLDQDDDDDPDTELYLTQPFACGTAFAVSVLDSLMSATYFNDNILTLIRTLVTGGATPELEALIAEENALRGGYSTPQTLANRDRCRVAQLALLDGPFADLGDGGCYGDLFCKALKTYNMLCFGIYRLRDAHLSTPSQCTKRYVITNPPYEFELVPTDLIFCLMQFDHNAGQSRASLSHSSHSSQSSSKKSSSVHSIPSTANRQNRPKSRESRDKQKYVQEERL

iberiotoxin, sequence (P24663 whole entry): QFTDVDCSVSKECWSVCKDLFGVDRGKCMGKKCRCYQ
human KCa1.1 channel (HSlo), sequence (Q12791 whole entry, the tested form may be a part): as the sequence (Q12791 whole entry) above

Q: With `CC(C)(O)[C@H]1O[C@H]2CC[C@@]3(C)[C@@](O)(CC[C@H]4Cc5c([nH]c6ccccc56)[C@@]43C)C2=CC1=O` [Paxilline] as the compound, how does the inhibition at 1 µM [1] read?
A: > 95%

Q: For “IbTx-D19C: biologically inactive form of IbTx-D19C from AgBF4 deprotection of IbTx-D19C-Acm (QFTDVDCSVSKECWSVCKCLFGVDRGKC[Met(O)]GKKCRCYQ; ends and bridges not checked; UniProt P24663 1-37, looked up, variant D19C)”, which biological activity [2] is on record?
A: biologically inactive

Q: Which Kd [3] does the source give for iberiotoxin (from UniProt P24663) here?
A: < 1 nM
